A short description of data set [1]: Dissociation constant (PKa) was determined. The format is physicochemical.
Data set [2] is described as follows: Half peak chemical potential versus Ag/Agcl was determined. The format is ADME.
Data set [3] in a line: Nitrate production was measured with Sievers 280 nitric oxide analyzer chemiluminescence. Format: ADME. The essentials: (§1)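 Oxyhemoglobin reacted with hydroxyurea derivatives at 50 mM in 0.1 M sodium phosphate, pH 7.3; nitrite and nitrate products quantified by nitric oxide analyzer chemiluminescence; n = 3.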
Data set [4] can be described thus: Nitrite production was measured with Sievers 280 nitric oxide analyzer chemiluminescence. Format: ADME. The essentials: as §1
The nature of data set [5]: Apparent rate constant was determined. The format is ADME. The essentials:
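Adult human oxyhemoglobin (70 μM in heme; also HbS) in 0.1 M sodium phosphate, pH 7.3, mixed with hydroxyurea derivative at 50 mM (5 mM for one poorly soluble analogue), 25 °C under air. UV-visible absorption recorded every 5 min for up to 12 h. Apparent first-order rate constant in min^-1 derived from the spectral kinetics; mean ± SD, n = 3.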

The values below come from ChEMBL document CHEMBL1145058, “Hydroxyurea analogues as kinetic and mechanistic probes of the nitric oxide producing reactions of hydroxyurea and oxyhemoglobin” (J Med Chem, 2003).

Each structure is given as a SMILES string.

Broadly, the pKa is the pH at which an ionisable group is half protonated. In data set [1], `CCN(CC)C(=O)NO` yielded a pKa of 10.8. Further, in data set [2], the Ep2/2 amounted to 705 mV. In data set [3], this compound showed a Nitrate of 18.5 µM. Further, the Nitrite in data set [4] came out at 6.1 µM. In data set [5], the rate constant app was 0.00226 min⁻¹.

In data set [1], `CN(O)C(N)=O` gave a pKa of 9.95. The compound further displayed an Ep2/2 in data set [2] of 588 mV. The same compound displayed a Nitrate in data set [3] of 7.5 µM. This compound also showed a Nitrite in data set [4] of 6.3 µM. Besides, the rate constant app in data set [5] was determined as 0.0393 min⁻¹.

In turn, `O=C(NO)Nc1ccccc1` gave a pKa in data set [1] of 10.3. Further, in data set [2], the Ep2/2 is listed as 433 mV. Besides, the Nitrate in data set [3] stood at 26.1 µM. Also, the Nitrite in data set [4] was 7.3 µM. Further, the rate constant app in data set [5] is 0.0624 min⁻¹.

For `CCCCNC(=O)NO`, the pKa in data set [1] stood at 11. This compound also showed an Ep2/2 in data set [2] of 693 mV. The same compound came in with a Nitrate in data set [3] of 3.5 µM. In data set [4], this compound registered a Nitrite of 2.4 µM. For the same compound, in data set [5], the rate constant app amounted to 0.00856 min⁻¹.

In data set [1], `COc1ccc(NC(=O)NO)cc1` came in with a pKa of 10.2. Besides, in data set [2], the Ep2/2 is 560 mV. Moreover, in data set [5], the rate constant app was found to be 0.00194 min⁻¹.

As to `CONC(N)=O`, the Nitrate in data set [3] is 0 µM. The same compound showed a Nitrite in data set [4] of 0 µM.

Turning to `NC(=O)NO` [HYDROXYUREA], the pKa in data set [1] was determined as 10.7. In data set [2], this compound yielded an Ep2/2 of 948 mV. The same compound showed a Nitrate in data set [3] of 25.1 µM. The same compound yielded a Nitrite in data set [4] of 9.4 µM. The rate constant app in data set [5] turned out to be 0.000754 min⁻¹.
